A short description of series [1]: folding enthalpy; higher = less favourable; fluorescence melt of hairpins on a sequencing array, two-state fit. The following applies: sodium 0.088 M. In outline: (§1)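 Library hairpins on a sequenced MiSeq flow cell carried annealed Cy3 and quencher oligos, and their Cy3 fluorescence was imaged in 50 mM Na-HEPES pH 8.0 with 25 mM NaCl, in 2.5 °C steps up to 60 °C. Signals were normalised to Cy3 before quenching and to control constructs. Melting temperature and folding enthalpy were obtained from bootstrapped two-state fits, combined by inverse-variance weighting across four replicates, and the fitted temperatures were then raised by 9.35 °C to match UV melts.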

Series [2] in a line: melting temperature; fluorescence melt of hairpins on a sequencing array, two-state fit, raised by 9.35 °C to match UV melts. Conditions: sodium 0.088 M. In outline: as §1

As for GAACGGCGAAAGCCATTC (((.(((....))).))), the folding enthalpy in series [1] is -16.8 kcal/mol. In addition, the Tm in series [2] was 44.2 °C.

Take GTACTGGGAAACCGGTAC ((((.((....)).)))): in series [1], the folding enthalpy is -35.3 kcal/mol. In series [2], the Tm amounted to 50.1 °C.

As to GGGAGCGGAAACACCCCC (((.(.(....).).))), in series [1], the folding enthalpy is -16 kcal/mol. Further, in series [2], the Tm worked out at 28.2 °C.

GTTCCGCGAAAGCGTAAC (((.(((....))).))): in series [1], the folding enthalpy was -20.2 kcal/mol. Also, the Tm in series [2] was found to be 44.1 °C.

On to GTGGAAGGAAACTTCTGC (..((((....))))..), for which the folding enthalpy in series [1] was -14.4 kcal/mol. Moreover, the Tm in series [2] came out at 34.1 °C.

GTAAATGGAAACATTTGC (.(((((....))))).): the folding enthalpy in series [1] was -28.9 kcal/mol. Besides, the Tm in series [2] is 38.6 °C.

Regarding GTTCGCGAAAGCGTCAAC ((((((....)))..))), the folding enthalpy in series [1] is -9.05 kcal/mol. Moreover, the Tm in series [2] came out at 28.1 °C.

As for GCTGTCGAAAGACCCAGC ((((((....)))..))), in series [1], the folding enthalpy is -15.9 kcal/mol. Further, the Tm in series [2] amounted to 34.8 °C.

As to GATTGCCGAAAGGCTATC (((.(((....))).))), the folding enthalpy in series [1] is -19.1 kcal/mol. For the same sequence, the Tm in series [2] came out at 51.4 °C.

On to GTATCCGAAAGGACGTAC ((((((....)))..))), for which the folding enthalpy in series [1] is -9.37 kcal/mol. Also, the Tm in series [2] was 25.9 °C.

With GAGACCGAAAGGTATCTC ((((((....)))..))), the folding enthalpy in series [1] is -24 kcal/mol. Besides, the Tm in series [2] came to 53 °C.

Turning to GCGCGCCCGAAAGGGCGC (((..(((....)))))), in series [1], the folding enthalpy is -4.64 kcal/mol. Further, in series [2], the Tm came to 68.4 °C.

For the sequence GTTGCCGAAAGGCAAAC ((((((....))).))), the folding enthalpy in series [1] was -11.6 kcal/mol. Moreover, the Tm in series [2] was found to be 58 °C.

As to GCGGCGGGAAACCGCCAC (.(((((....))))).), the folding enthalpy in series [1] was -10.5 kcal/mol. The Tm in series [2] worked out at 52.6 °C.

Regarding GATTGGCGAAAGCCGATC (((.(((....))).))), the folding enthalpy in series [1] was -25.8 kcal/mol. Moreover, in series [2], the Tm was found to be 56.8 °C.

Consider GTCTCCCGAAAGGGTGAC (((.(((....))).))), for which, in series [1], the folding enthalpy is -31.1 kcal/mol. Further, the Tm in series [2] amounted to 56.5 °C.

Take GGCGTCGGAAACGACGTC (.(((((....))))).): in series [1], the folding enthalpy was -23.4 kcal/mol. Besides, the Tm in series [2] was 66.2 °C.

As for GATCCATTTATGGATC ((((((....)))))), in series [1], the folding enthalpy was -44.2 kcal/mol. For the same sequence, the Tm in series [2] turned out to be 60.8 °C.

Regarding GTGCAGGGAAACCTGTGC (..((((....))))..), the folding enthalpy in series [1] is -21.6 kcal/mol. Also, the Tm in series [2] amounted to 44.6 °C.

For GATCAGCGTGCTGATC ((((((....)))))), the folding enthalpy in series [1] was -37.1 kcal/mol. The Tm in series [2] was 67.2 °C.

As for GATAATGGAAACATTGTC ((.((((....)))).)), in series [1], the folding enthalpy is -31.2 kcal/mol. In addition, the Tm in series [2] stood at 36.2 °C.

As for CGGCGCGGAAACGCCCCG (((.(((....))).))), in series [1], the folding enthalpy is -17.5 kcal/mol. In addition, the Tm in series [2] is 52 °C.

In the case of GCGGCCGTCCGC ((((....)))), in series [1], the folding enthalpy is -25.8 kcal/mol. Besides, the Tm in series [2] is 58.6 °C.

As for GCCTTCGGAAACAAAGGC (((((.(....).))))), the folding enthalpy in series [1] is -27.5 kcal/mol. Besides, the Tm in series [2] amounted to 41.9 °C.

In the case of GTCAGCGAAAGCTTAGAC ((((((....)))..))), in series [1], the folding enthalpy was -15.3 kcal/mol. Further, the Tm in series [2] came to 40 °C.

As for GATTGTGCGAAAGCAATC (((..(((....)))))), the folding enthalpy in series [1] is -12.8 kcal/mol. Further, in series [2], the Tm was 34 °C.

Regarding GATCCGGGAAACCGGGTC ((.((((....)))).)), the folding enthalpy in series [1] is -41.6 kcal/mol. In addition, in series [2], the Tm is 54.5 °C.

For the sequence ACAAAGAAATTTGT (((((....))))), the folding enthalpy in series [1] is -6.26 kcal/mol. Moreover, the Tm in series [2] turned out to be 22.5 °C.

As for GGAATTCGAAAGAAATCC (((.(((....))).))), in series [1], the folding enthalpy was -30.5 kcal/mol. Also, the Tm in series [2] was 39.5 °C.

For the sequence GGGATCGAAAGATGACCC ((((((....)))..))), in series [1], the folding enthalpy was -27.8 kcal/mol. The Tm in series [2] was 33.6 °C.

Consider GTCTCACGAAAGTGTGAC (((.(((....))).))), for which the folding enthalpy in series [1] is -43.4 kcal/mol. Besides, the Tm in series [2] was found to be 53.8 °C.

For GATCTCCACCGAGATC ((((((....)))))), in series [1], the folding enthalpy is -37.2 kcal/mol. Also, in series [2], the Tm was 51.9 °C.

Consider GTGTTTTCGAAAGAACAC (((..(((....)))))), for which the folding enthalpy in series [1] is -32.9 kcal/mol. Further, the Tm in series [2] worked out at 38.3 °C.

For GTACTCGAAAGAGCGTAC ((((((....)))..))), in series [1], the folding enthalpy was -10.7 kcal/mol. The Tm in series [2] is 28.5 °C.

Consider GGTCACGAAAGTGCAACC ((((((....)))..))), for which the folding enthalpy in series [1] was -15.9 kcal/mol. For the same sequence, the Tm in series [2] stood at 38.6 °C.

For the sequence GGTATCGAAAGATATACC ((((((....)))..))), the folding enthalpy in series [1] was -19.7 kcal/mol. The Tm in series [2] is 34 °C.

Consider GAGGACGGAAACGCCCTC ((((.((....)).)))), for which the folding enthalpy in series [1] is -47.2 kcal/mol. The Tm in series [2] worked out at 51.7 °C.

Values taken from the array DNA melting data of Ke et al. (doi:10.1101/2024.01.08.574731).
